In ChEMBL document CHEMBL4813972, “A grafted peptidomimetic for EGFR heterodimerization inhibition: Implications in NSCLC models” (Eur J Med Chem, 2021):
Activity calls are given as the source filed them. The rule behind the calls is not given here.

Experiments:
[1] = biological target: T1, Epidermal growth factor receptor and ErbB2 (HER1 and HER2) (Homo sapiens) (UniProt P04626+P00533); experiment: Inhibition of HER2/EGFR dimerization in human A549 cells incubated for 48 hrs by proximity ligation assay; format: cell-based; conditions: dose 0.5-1 µM
Summary of the method: (§1)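 A549 or Calu-3 cells (~1×10^4/well) on chamber slides, treated 48 h with 0.5 or 1 μM peptide. Controls: no compound, and one primary antibody omitted. Cells fixed in cold methanol, primary antibodies (EGFR, HER2, HER3) applied overnight at 4 °C, then PLA probes. Red fluorescence imaged at 40x and quantified over 3–6 fields.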

BT-474 = experiment: Antiproliferative activity against human BT-474 cells overexpressing HER2 assessed as cell growth inhibition incubated for 72 hrs by cell titer glo assay; format: functional, cell-based; conditions: BT-474, 72 h
Mus musculus [2] = experiment: In vivo inhibition of HER2/EGFR dimerization in human Calu-3 cells xenografted in Foxn1nu/Foxn1+ mouse at 8 mg/kg, IT(Intratumoral) administered thrice a week for 28 days and measured on day 28 by proximity ligation assay; format: functional, organism-based; conditions: time 28.0 day
Summary of the method: (§2)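 Tumors taken from the Calu-3 intratumoral study (8 mg/kg three times weekly, 28 days). Two tumors frozen at −80 °C, homogenized and immunoblotted for p-HER2. Others fixed, paraffin-embedded and sectioned at 5 μm. Sections underwent citrate pH 6.0 antigen retrieval, H2O2 block and BSA/NGS/Triton block, EGFR/HER2 primaries overnight at 4 °C, then PLA probes; imaged at 10X/40X.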

[3] = Toxicity in Foxn1nu/Foxn1+ mouse xenografted with human A549 cells harbouring KRAS mutant/wild type EGFR assessed as enlarged cells in lung at 6 mg/kg, iv administered twice a week for 5 weeks; conditions: in vivo, 840 h
Calu-3 = experiment: Antiproliferative activity against human Calu-3 cells overexpressing HER2 assessed as cell growth inhibition incubated for 72 hrs by cell titer glo assay; format: functional, cell-based; conditions: Calu-3, 72 h
Mus musculus [4] = experiment: In vivo inhibition of HER2/HER3 dimerization in human A549 cells harbouring KRAS mutant/wild type EGFR xenografted in Foxn1nu/Foxn1+ mouse by measuring reduction in red fluorescence at 6 mg/kg, iv administered twice a week for 5 weeks by proximity ligation assay; format: functional, organism-based
Summary of the method: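 Lung tumor sections from the A549-Red-FLuc i.v. metastasis mice (6 mg/kg i.v. twice weekly; sacrificed day 35). FFPE sections had citrate pH 6.0 antigen retrieval at 100 °C, peroxidase and serum blocking, primaries overnight at 4 °C, and PLA probes for EGFR:HER2 and HER2:HER3. Red fluorescence imaged at 40×.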

NCI-H1975 [5] = experiment: Synergistic antiproliferative activity against human NCI-H1975 cells assessed as combination index after 72 hrs in presence of erlotinib by cell titer glo assay; format: functional
[6] = biological target: Receptor tyrosine-protein kinase erbB-2 (Homo sapiens) (UniProt P04626); experiment: Inhibition of HER2 ECD in human A549 cells assessed as reduction in HER2 intracellular kinase domain phosphorylation at 1 uM incubated for 40 hrs by Western blot analysis; format: cell-based
[7] = Thermal stability of compound at 15 uM incubated at 25 to 75 degC by Circular dichroism spectrometry; format: physicochemical
Summary of the method: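 Peptide at 15 μM in acetonitrile. Ellipticity recorded from 25 to 75 °C in 5 °C steps.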

Mus musculus [8] = experiment: In vivo inhibition of HER2 in human Calu-3 cells xenografted in Foxn1nu/Foxn1+ mouse assessed as reduction in HER2 phosphorylation at 8 mg/kg, IT(Intratumoral) administered thrice a week for 28 days and measured on day 28 by Western blot analysis; format: functional, organism-based; conditions: time 28.0 day; summary of the method: as §2
A549 [9] = experiment: Effect on HER2 expression in human A549 cells at 1 uM incubated for 40 hrs by Western blot analysis; format: functional, cell-based
[10] = biological target: ErbB-2/ErbB-3 heterodimer (Homo sapiens) (UniProt P04626+P21860); experiment: Inhibition of HER2/HER3 dimerization in human A549 cells incubated for 48 hrs by proximity ligation assay; format: cell-based; conditions: dose 0.5-1 µM; summary of the method: as §1
NCI-H1975 [11] = experiment: Synergistic antiproliferative activity against human NCI-H1975 cells assessed as combination index after 72 hrs in presence of lapatinib by cell titer glo assay; format: functional
[12] = Toxicity in BALB/c mouse assessed as Ki-67 expression in CD4+CD8+ at 6 mg/kg, iv administered on day 0 and 10 and spleenocytes collected on day 13 and incubated for 48 hrs by flow cytometry analysis; format: organism-based; conditions: in vivo, 360 h, time 15 day
Summary of the method: (§3)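 Female BALB/c mice given 6 mg/kg peptide in PBS i.v. (or PBS) on days 0 and 10, 12 mice in total. Splenocytes harvested day 13, RBC-lysed, and ≥2×10^6 cultured 48 h in RPMI/10% FBS with control media or peptide. Cells then stained for viability, CD3/CD4/CD8a and intracellular Ki67, and analyzed by flow cytometry.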

[13] = Toxicity in Foxn1nu/Foxn1+ mouse xenografted with human Calu-3 cells assessed as effect on body weight at 8 mg/kg, IT(Intratumoral) administered thrice a week for 28 days and measured on day 28; format: organism-based; conditions: in vivo, other, 672 h, time 28 day
[14] = biological target: Receptor tyrosine-protein kinase erbB-2 (Homo sapiens) (UniProt P04626); experiment: Binding affinity to HER2 (unknown origin) assessed as reduction in heterodimerization of HER2/EGFR by competitive based SPR analysis
Summary of the method: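 Competitive SPR: EGFR with EGF immobilized on a CM5 chip. HER2 protein fixed at 200 nM was preincubated 15 min in HEPES buffer with varying peptide, then injected. Read-out was the drop in response units. Surface regenerated with glycine pH 2.2 between injections.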

[15] = Toxicity in BALB/c mouse assessed as Ki-67 expression in CD4+ at 6 mg/kg, iv administered on day 0 and 10 and spleenocytes collected on day 13 and incubated for 48 hrs by flow cytometry analysis; format: organism-based; conditions: in vivo, 360 h, time 15 day; summary of the method: as §3
[16] = biological target: Receptor tyrosine-protein kinase erbB-2 (Homo sapiens) (UniProt P04626); experiment: Binding affinity to HER2 ECD (unknown origin) by SPR analysis
[17] = Toxicity in Foxn1nu/Foxn1+ mouse xenografted with human A549 cells harbouring KRAS mutant/wild type EGFR assessed as hyper-chromatic nuclei in lung at 6 mg/kg, iv administered twice a week for 5 weeks; conditions: in vivo, 840 h
A549 [18] = experiment: Antitumor activity in Red-Fluc transfected human A549 cells harbouring KRAS mutant/wild type EGFR xenografted in Foxn1nu/Foxn1+ mouse assessed as reduction in tumor growth by measuring relative luminescence intensity at 6 mg/kg, iv treated twice a week measured after 2 weeks relative to vehicle; format: functional, organism-based
[19] = Toxicity in BALB/c mouse assessed as Ki-67 expression in CD8+ at 6 mg/kg, iv administered on day 0 and 10 and spleenocytes collected on day 13 and incubated for 48 hrs by flow cytometry analysis; format: organism-based; conditions: in vivo, 360 h, time 15 day; summary of the method: as §3
[20] = biological target: Receptor tyrosine-protein kinase erbB-2 (Homo sapiens) (UniProt P04626); experiment: Binding affinity to HER2 domain IV (unknown origin) by SPR analysis
[21] = biological target: T1, Epidermal growth factor receptor and ErbB2 (HER1 and HER2) (Homo sapiens); experiment: Inhibition of HER2/EGFR dimerization in human Calu-3 cells incubated for 48 hrs by proximity ligation assay; format: cell-based; conditions: dose 0.5-1 µM; summary of the method: as §1
[22] = Toxicity in Foxn1nu/Foxn1+ mouse xenografted with human A549 cells harbouring KRAS mutant/wild type EGFR assessed as eosinophilic cytoplasm in lung at 6 mg/kg, iv administered twice a week for 5 weeks; conditions: in vivo, 840 h

Receptor tyrosine-protein kinase erbB-2 (Homo sapiens), sequence (P04626 whole entry, the tested form may be a part): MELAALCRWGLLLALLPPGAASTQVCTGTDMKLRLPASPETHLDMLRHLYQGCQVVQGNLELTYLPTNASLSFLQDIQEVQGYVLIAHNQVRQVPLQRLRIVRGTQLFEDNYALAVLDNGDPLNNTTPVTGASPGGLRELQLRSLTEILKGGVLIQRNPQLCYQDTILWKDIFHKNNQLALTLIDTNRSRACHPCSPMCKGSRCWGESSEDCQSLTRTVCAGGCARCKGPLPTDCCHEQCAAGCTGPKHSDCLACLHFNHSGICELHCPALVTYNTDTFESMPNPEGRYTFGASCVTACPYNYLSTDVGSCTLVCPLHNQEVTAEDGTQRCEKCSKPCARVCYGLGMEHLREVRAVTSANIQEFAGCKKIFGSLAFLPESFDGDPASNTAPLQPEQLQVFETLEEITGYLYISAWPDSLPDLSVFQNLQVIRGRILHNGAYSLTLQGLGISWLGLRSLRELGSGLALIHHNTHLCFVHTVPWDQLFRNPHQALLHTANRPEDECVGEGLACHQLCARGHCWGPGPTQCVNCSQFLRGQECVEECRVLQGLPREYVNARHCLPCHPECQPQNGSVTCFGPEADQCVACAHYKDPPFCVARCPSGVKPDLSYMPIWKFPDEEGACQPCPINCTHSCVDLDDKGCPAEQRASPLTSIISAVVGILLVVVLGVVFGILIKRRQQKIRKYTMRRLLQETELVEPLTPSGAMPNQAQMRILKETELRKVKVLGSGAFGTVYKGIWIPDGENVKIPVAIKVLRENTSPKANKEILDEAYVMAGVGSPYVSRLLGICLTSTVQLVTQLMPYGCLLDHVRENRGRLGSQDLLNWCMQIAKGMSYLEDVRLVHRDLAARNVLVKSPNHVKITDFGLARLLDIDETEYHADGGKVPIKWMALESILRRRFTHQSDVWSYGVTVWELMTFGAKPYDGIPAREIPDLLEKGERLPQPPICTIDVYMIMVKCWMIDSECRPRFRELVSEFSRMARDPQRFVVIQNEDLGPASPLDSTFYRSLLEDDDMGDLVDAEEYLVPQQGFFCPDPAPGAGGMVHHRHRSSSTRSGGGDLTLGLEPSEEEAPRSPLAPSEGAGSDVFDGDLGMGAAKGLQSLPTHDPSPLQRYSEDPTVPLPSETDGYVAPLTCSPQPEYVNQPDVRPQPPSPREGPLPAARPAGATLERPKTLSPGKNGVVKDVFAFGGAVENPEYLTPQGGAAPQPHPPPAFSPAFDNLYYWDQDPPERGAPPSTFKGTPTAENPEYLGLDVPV

inhibition [1]: Dose-Dependent Effect | IC50 (BT-474): 0.28 µM | IC50 (Calu-3): 0.073 µM | inhibition [6]: Active | Stabilty [7]: Stable | inhibition [10]: Dose-Dependent Effect | Activity [14]: Active | Activity [16]: Dose-Dependent Effect | Activity [20]: Dose-Dependent Effect | inhibition [21]: Dose-Dependent Effect
Compound: CC[C@H](C)[C@H]1C(=O)NC(=O)[C@H](CCCNC(=N)N)NC(=O)C[C@@H](c2cccc3ccccc23)NC(=O)N[C@H]2CSSC[C@H](NC(=O)C[C@@H](c3cccc4ccccc34)NC(=O)[C@H](CCCNC(=N)N)NC(=O)[C@@H]3CCCN3C(=O)[C@@H]3CCCN13)C(=O)N[C@@H](Cc1ccccc1)C(=O)N1CCC[C@H]1C(=O)N[C@@H](CC(=O)O)C(=O)NC(=O)[C@H](CC(=O)O)NC(=O)[C@H](Cc1ccccc1)NC2=O
inhibition (Mus musculus [2]): Active | Activity [3]: Non-Toxic | inhibition (Mus musculus [4]): Active | CI (NCI-H1975 [5]): 0.76 | inhibition (Mus musculus [8]): Active | Activity (A549 [9]): inactive | CI (NCI-H1975 [11]): 0.83 | Activity [12]: Non-Toxic | Activity [13]: Non-Toxic | Activity [15]: Non-Toxic | Activity [17]: Non-Toxic | Activity (A549 [18]): Active | Activity [19]: Non-Toxic | Activity [22]: Non-Toxic
